MEKK2mut PB1 HTS – signal of MEK5 binding to mutant human MEKK2 PB1 domain. bead flow cytometry, Alexa488-MEK5 binding to MEKK2 mutant. percent response, % at 10 µM. hit rate 0.35% among 290,000. AID 1530; in the data active = percent response above about 24%, passing the limit was not always enough
MEKK2 WT-MEK5 – raises or lowers MEK5 binding to wildtype human MEKK2 PB1 domain; bead flow cytometry, Alexa488-MEK5 binding to MEKK2 WT; actives lie on both sides; Q9Y2U5; binding response (% of control), % at 10 µM; hit rate 1.1% among 290,000; in the data active = binding response below about 67% or above about 130%; inconclusive = no clear call, values can overlap the other calls; inactive = in between
MEKK3 PB1 HTS – modulators (inhibitors or enhancers) of MEK5 binding to human MEKK3 PB1 domain; bead-based flow cytometry, Alexa488-MEK5 binding to MEKK3; actives lie on both sides; 0 = blocked by unlabeled MEK5, 100 = vehicle; binding response (% of control), % at 10 µM; AID 1529; Q99759; hit rate 1.4% among 290,000;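 active = binding response more than 3 SD above or below the average of its plate-row segment, actives on both sides; inconclusive = wells at one plate position flagged as instrument error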;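 note: Alexa488 bead fluorescence after subtracting the streptavidin-only scavenger bead signal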
UCH37 inh – blocks the human deubiquitinase UCH37; inhibition, % (test concentration not listed); Q9Y5K5; AID 588478; purified proteasome/UCH37, Ub-AMC cleavage fluorescence; hit rate 0.33% among 330,000;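 active = mean inhibition over replicate wells above about 20%, limit read from the data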
Target sequence (Q9Y5K5 whole entry, looked up): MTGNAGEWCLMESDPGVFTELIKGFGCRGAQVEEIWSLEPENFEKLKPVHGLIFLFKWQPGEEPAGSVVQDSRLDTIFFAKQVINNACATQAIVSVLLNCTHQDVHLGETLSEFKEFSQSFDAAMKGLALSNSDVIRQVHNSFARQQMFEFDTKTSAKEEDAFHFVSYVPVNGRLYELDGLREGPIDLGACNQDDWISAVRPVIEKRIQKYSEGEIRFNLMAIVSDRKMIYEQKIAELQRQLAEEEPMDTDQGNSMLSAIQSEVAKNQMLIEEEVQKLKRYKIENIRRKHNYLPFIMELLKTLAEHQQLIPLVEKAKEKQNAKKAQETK
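Test system – human UCH37 enzyme supplied as purified proteasome complex · Incubation – 30 min preincubation with enzyme, 25 min cleavage at room temperature · Detection – AMC fluorescence from Ub-AMC cleavage, excitation 355 nm, emission 460 nm · Benchmarks – no-proteasome wells (full inhibition) and compound-free wells (no inhibition)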
Apaf-1 inh – human Apaf-1 inhibition. O14727. hit rate 0.71% among 330,000. reconstituted apoptosome caspase-3 activity, DEVD-Rh110 fluorescence. AID 489030. inhibition, % at 20 µM; active = inhibition of at least 40% at 20 µM
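Material: biochemical Apaf-1 apoptosome reconstitution. Medium: Hepes buffer, pH 7.5. Also added: cytochrome c activation, bis-DEVD rhodamine 110 substrate. Timing: 30 min compound preincubation, 50 min activation, room temperature. Measured by: rhodamine 110 fluorescence at Ex 480/Em 540 nm.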
UBC13 inh – blocks human UBC13 polyubiquitin chain formation; P61088; TR-FRET; inhibition, % at 20 µM; hit rate 0.47% among 330,000; AID 485273; in the data active = inhibition above about 45%, passing the limit was not always enough; inconclusive = no clear call, values can overlap the other calls
Casp3 UBC13 ctr – caspase-3 inhibition (UBC13 counter-screen). shares compounds with UBC13 inh. Recombinant caspase-3, Caspase-Glo 3/7 luminescence, 60 min. inhibition, % at 20 µM. hit rate 4% among 1,400. AID 488856;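 active = mean inhibition across replicates above about 26%, limit read from the data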
Target sequence (P42574 whole entry, looked up): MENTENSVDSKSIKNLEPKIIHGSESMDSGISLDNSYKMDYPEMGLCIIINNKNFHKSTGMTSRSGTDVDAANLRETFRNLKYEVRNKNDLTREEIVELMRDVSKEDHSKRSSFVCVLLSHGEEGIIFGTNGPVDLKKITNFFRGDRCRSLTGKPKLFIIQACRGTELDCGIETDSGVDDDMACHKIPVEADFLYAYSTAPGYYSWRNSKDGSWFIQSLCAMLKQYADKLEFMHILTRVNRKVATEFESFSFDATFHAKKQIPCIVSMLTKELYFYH
UBC13 confirm – confirmation of human UBC13 polyubiquitin inhibitors. shares compounds with UBC13 inh. inhibition, % at 10 µM. UBC13 polyubiquitination, TR-FRET, biochemical. AID 488859. hit rate 68% among 1,400; in the data active = inhibition above about 45%; inconclusive = no clear call, values can overlap the other calls
Numbers stand for hits; . = inactive; ? = inconclusive; / = no result given; [ ] = another dose, or the depositor's remark. Sampled rows, rich in hits. Any-hit rate of the full collection: about 3%.

SMILES	MEKK2mut PB1 HTS	MEKK2 WT-MEK5	MEKK3 PB1 HTS	UCH37 inh	Apaf-1 inh	UBC13 inh	Casp3 UBC13 ctr	UBC13 confirm
O=C(c1ccc(-c2cc(O)c3ncccc3c2)cc1)N1CCNCC1	/	/	/	.	.	113.9	.	116.9
NC(=O)c1nsc(C(=O)N(c2cccc(F)c2)C(C(=O)NC2CCCC2)c2ccc(O)cc2)c1N (stereo not given)	.	.	.	.	.	48	.	51
COc1cc2c(cc1OC)/C(=C/C(=O)c1ccc(F)cc1)NCC2	.	.	.	.	.	.	/	/
C#CCOCCOCCOCCNc1nc(N2CCN(C(=O)[C@H](CCCCN)n3cc([C@@H](N)CO)nn3)CC2)nc(N2CCN(C(=O)[C@H](CCCCN)n3cc([C@@H](N)CC(C)C)nn3)CC2)n1	/	/	/	.	.	73	.	66
CCOC(=O)c1ccc(NC(=O)c2nc[nH]c2C(=O)NCCCCCNC(=O)OC(C)(C)C)cc1	.	.	.	.	.	45	.	.
S=C(NCc1ccccc1)Nc1cccc2cnccc12	.	.	.	.	.	.	/	/
Cc1cc(C)cc(N(C(=O)c2snc(C(N)=O)c2N)C(C(=O)NCC2CCCO2)c2cccs2)c1 (stereo not given)	.	.	.	.	.	66	.	71
Cc1ccc(C(=O)Nc2ccncc2)cc1[N+](=O)[O-]	.	.	.	.	.	.	/	/
Cn1c(=O)n(CC(=O)NC2CCCCC2)c(=O)c2ccccc21	.	.	.	.	.	.	/	/
Cn1c(C(=O)NCCN2CCOCC2)cc2c(=O)n(C)c3ccccc3c21	.	.	.	.	.	.	/	/
COCCn1c(SCC(N)=O)nc2c(c1=O)SC(C)C2 (stereo not given)	.	.	.	.	.	48.6	.	.
CC(=O)C(=NNc1ccc(C)cc1)Sc1nnc(CCc2ccccc2)n1-c1ccccc1	/	/	/	.	/	/	/	/
O=C(Nc1cc(-c2nc3ccccc3s2)ccc1Cl)c1ccc2c(c1)OCO2	.	.	.	.	.	.	/	/
COc1ccc(OC)c(C(=O)CSc2nc3ncccc3[nH]2)c1	.	.	.	.	.	.	/	/
Fc1cccc(NCCc2c[nH]c3ccccc23)n1	.	.	.	.	.	.	/	/
CC1(C)CC(=O)C2=C(C1)NC1=C(C(=O)c3ccccc31)C2c1ccc(Cl)cc1 (stereo not given)	.	.	.	.	.	50	.	56
O=C(Nc1cccc2nsnc12)c1ccc(-c2cccc(Cl)c2)o1	.	.	.	.	.	48.9	31.5	.
COc1cc(/C=C2\SC(=S)N(N3CCOCC3)C2=O)ccc1O	.	.	.	/	.	.	/	/
CCCC[C@H](CN[C@@H](CNC)[C@H](C)CC)NCCC12CCC(CC1)C2	.	.	.	.	.	47.9	.	.
CN(C)CCNC(=O)Cn1c(=O)c2cccn2c2ccc(F)cc21	.	.	.	.	.	.	/	/
CCOC(=O)c1ccc(NC(=O)c2nc[nH]c2C(=O)NCC(=O)OC(C)(C)C)cc1	.	.	.	.	.	52	.	.
COc1cc2[nH]c(=S)nc(Nc3ccc(NC(C)=O)cc3)c2cc1OC	.	.	.	.	.	46.3	.	47.8
C=C(C)COc1ccc(-c2[nH]ncc2Oc2cccc(OC)c2)c(O)c1	.	.	.	.	.	68	.	68
CCSC1=C(C#N)C(c2ccccc2C)CC(=O)N1 (stereo not given)	.	.	.	.	.	.	/	/
CCOc1ccc(N(CC(=O)N2CCN(c3ccccc3F)CC2)S(=O)(=O)c2c(C)noc2C)cc1	.	.	.	.	.	.	/	/
SMILES	MEKK2mut PB1 HTS	MEKK2 WT-MEK5	MEKK3 PB1 HTS	UCH37 inh	Apaf-1 inh	UBC13 inh	Casp3 UBC13 ctr	UBC13 confirm
O=C(C=NO)NCc1ccncc1	/	/	/	.	/	/	/	/
C#CCOCCOCCOCCNc1nc(N2CCN(C(=O)C([C@@H](C)O)n3cc([C@@H](N)CCCCN)nn3)CC2)nc(N2CCN(C(=O)C([C@@H](C)O)n3cc([C@@H](N)CCCCN)nn3)CC2)n1 (stereo not given in full)	/	/	/	.	.	80	.	61
COCCNC(=O)c1c(N)n(-c2cccc(C)c2)c2nc3ccccc3nc12	.	.	.	.	.	.	/	/
O=C(CCCOc1ccc(Cl)cc1Cl)N1CCc2ccccc2C1	.	.	.	.	.	.	/	/
COc1ccc(C(=O)CSc2nnc3ccc(-c4ccccn4)nn23)cc1	.	.	.	.	.	?	/	/
CN=C1SC(CC(=O)Nc2ccc(F)cc2F)C(=O)N1/N=C(\C)c1cccc(OCC(=O)O)c1 (stereo not given)	.	.	.	/	.	.	/	/
NCc1cc2c3c(c1)CCCN3CCC2	.	.	.	.	.	53.9	.	.
O=C(C1=C[C@H](c2coc3ccccc3c2=O)C[C@H](OCc2ccc(CO)cc2)O1)N1CCN(Cc2ccc3c(c2)OCO3)CC1	.	.	.	.	.	.	/	/
CCOC(=O)c1ccc(NC(=O)c2nc[nH]c2C(=O)NC2CCN(C(=O)OC(C)(C)C)CC2)cc1	.	.	.	.	.	92	.	92
NC1=NC[C@H](Cc2ccc(O)cc2)N1CCc1cc(C(F)(F)F)cc(C(F)(F)F)c1	.	.	.	.	.	52	.	.
Cc1cc(=O)n2nc(N3CCCC3C(=O)Nc3cccc(F)c3)sc2n1 (stereo not given)	.	.	.	.	.	.	/	/
CC1CN(S(=O)(=O)c2cccc(C(=O)N(Cc3nnc(-c4ccccc4Cl)o3)C3CC3)c2)CC(C)O1 (stereo not given)	/	/	/	.	.	50.6	.	85.6
Cc1cccc(Nc2cc(C)c3c(O)cccc3n2)c1C	.	.	.	/	.	74.2	.	58.0
CCOc1ccc2nc(NC(=O)CN3CCN(C)CC3)sc2c1	.	.	.	.	.	.	/	/
O=C(C1=C[C@@H](c2coc3ccccc3c2=O)C[C@@H](OCc2ccc(CO)cc2)O1)N1CCN(Cc2ccc3c(c2)OCO3)CC1	.	.	.	.	.	75.6	.	56.9

Assay outcomes (PubChem BioAssay)
